Measured values taken from ChEMBL document CHEMBL4665791 (J Med Chem, 2020).

Assays:
[1] = Cytotoxicity against human iPSC-derived neurons assessed as effect on cell-rounding; format: tissue-based; conditions: induced pluripotent stem cell-derived neuron
[2] = Cytotoxicity against human iPSC-derived neurons assessed as decrease in SNAP25 signal; format: tissue-based; conditions: induced pluripotent stem cell-derived neuron
HEK293 [3] = test: Cytotoxicity against HEK293 cells assessed inhibition of cell proliferation after 24 hrs by MTT assay; format: cell-based; conditions: Homo sapiens, HEK293, 24 h
Summary of the method: (§1)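 HEK293T cells in DMEM with 10% FBS and 1% Pen Strep were seeded at 5,000 cells/well and left 24 h at 37 °C, 5% CO2. Compounds were then added as 2-fold dilutions from 100 to 3.13 μM (1% DMSO) for 24 h. MTT was added for 4 h, and formazan was dissolved in acidified isopropanol. A570 was read with 630 nm background subtracted, normalized to DMSO control, and fitted with a four-parameter curve for IC50.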

HEK293 [4] = test: Cytotoxicity against HEK293 cells assessed inhibition of cell proliferation up to 100 uM after 24 hrs by MTT assay; format: cell-based; conditions: human, hek293, 24 h; summary of the method: as §1

| Compound | Activity [1] | Activity [2] | IC50 (HEK293 [3]) [µM] | Activity (HEK293 [4]) |
| --- | --- | --- | --- | --- |
| CS(=O)(=O)SCCCCCCNC(=O)CC(CC(=O)NO)c1ccc(Cl)cc1Cl (configuration not stated) | Toxic | Toxic |  |  |
| CS(=O)(=O)SCCCCCCCN(O)C(=O)/C=C/c1ccc(Cl)cc1Cl | Non-Toxic | Non-Toxic |  |  |
| CS(=O)(=O)SCCCCCCN(O)C(=O)/C=C/c1ccc(Cl)cc1Cl | Non-Toxic | Non-Toxic | 60 |  |
| CS(=O)(=O)SCCCCCN(O)C(=O)/C=C/c1ccc(Cl)cc1Cl | Non-Toxic | Non-Toxic |  |  |
| CCCCCNC(=O)CC(CC(=O)NO)c1ccc(Cl)cc1Cl (configuration not stated) |  |  |  | Non-Toxic |
| CS(=O)(=O)SCCCCCNC(=O)CC(CC(=O)NO)c1ccc(Cl)cc1Cl (configuration not stated) | Toxic | Toxic |  |  |
| CS(=O)(=O)SCCCNC(=O)CC(CC(=O)NO)c1ccc(Cl)cc1Cl (configuration not stated) | Toxic | Toxic |  | Non-Toxic |
| CS(=O)(=O)SCCCCNC(=O)CC(CC(=O)NO)c1ccc(Cl)cc1Cl (configuration not stated) | Toxic | Toxic |  |  |
